Measured values reported in ChEMBL document CHEMBL2177069, “Novel peptidomimetic compounds containing redox active chalcogens and quinones as potential anticancer agents” (Eur J Med Chem, 2012).

How the values were obtained:
Saccharomyces cerevisiae [1] = assay: Growth inhibition of COX17-deficient Saccharomyces cerevisiae YLL009C mutant at 20 ug/disc after 24 to 48 hrs by agar diffusion assay; assay type: functional; details: read-out: DIZ
Procedure, shortened: (§1)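 S. cerevisiae deletion mutants or wild type grown on YPD, seeded into liquid agar medium at an optical density of 0.1. 6 mm paper discs soaked with methanolic compound solution were placed on the plates and incubated at 30 °C. Growth was checked after 1 and 2 days, and the inhibition zone diameter was recorded in mm.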

Saccharomyces cerevisiae [2] = assay: Growth inhibition of RCK1-deficient Saccharomyces cerevisiae YGL158W mutant at 20 ug/disc after 24 to 48 hrs by agar diffusion assay; assay type: functional; details: read-out: DIZ; procedure, shortened: as §1
Saccharomyces cerevisiae [3] = assay: Growth inhibition of GTT2-deficient Saccharomyces cerevisiae YLL060C mutant at 20 ug/disc after 24 to 48 hrs by agar diffusion assay; assay type: functional; details: read-out: DIZ; procedure, shortened: as §1
Saccharomyces cerevisiae [4] = assay: Growth inhibition of WSC4-deficient Saccharomyces cerevisiae YHL028W mutant at 20 ug/disc 24 to 48 hrs by agar diffusion assay; assay type: functional; details: read-out: DIZ; procedure, shortened: as §1
Saccharomyces cerevisiae [5] = assay: Growth inhibition of SOD1-deficient Saccharomyces cerevisiae YJR104C mutant at 20 ug/disc after 24 to 48 hrs by agar diffusion assay; assay type: functional; details: read-out: DIZ; procedure, shortened: as §1
Saccharomyces cerevisiae [6] = assay: Growth inhibition of wild type Saccharomyces cerevisiae BY4741 at 20 ug/disc after 24 to 48 hrs by agar diffusion assay; assay type: functional; details: read-out: DIZ; procedure, shortened: as §1
HUVEC = assay: Cytotoxicity against human HUVEC cells after 24 hrs by MTT assay; assay type: cell-based
Procedure, shortened: (§2)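 MTT assay. Cells were seeded at 50,000 cells/mL in medium with 10% fetal calf serum and grown for two days at 37 °C, 10% CO2. Serial dilutions of compound were then added for 24 h. MTT was added (final 0.5 mg/mL) for 2 h, and the formazan was pelleted, washed, dissolved in isopropanol with 0.4% HCl and read at 590 nm. IC50 is the concentration giving 50% of untreated-control absorbance, taken from dose-response curves; mean of two parallel experiments.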

A498 [7] = assay: Cytotoxicity against human A498 cells after 24 hrs by MTT assay; assay type: functional, cell-based; details: A498, 24 h; procedure, shortened: as §2
MCF7 = assay: Cytotoxicity against human MCF7 cells after 24 hrs by MTT assay; assay type: functional, cell-based; details: MCF7, 24 h; procedure, shortened: as §2
MDA-MB-468 = assay: Cytotoxicity against human MDA-MB-468 cells; assay type: functional
T47D = assay: Cytotoxicity against human T47D cells; assay type: functional
BT-549 = assay: Cytotoxicity against human BT549 cells; assay type: functional
MDA-MB-231 = assay: Cytotoxicity against human MDA-MB-231 cells; assay type: functional
Hs-578T = assay: Cytotoxicity against human Hs578T cells; assay type: functional
UO-31 = assay: Cytotoxicity against human UO31 cells; assay type: functional
SN12C = assay: Cytotoxicity against human SN12C cells; assay type: functional
A498 [8] = assay: Cytotoxicity against human A498 cells; assay type: functional
[9] = Cytotoxicity against human 786-O cells; assay type: functional
SK-OV-3 = assay: Cytotoxicity against human SKOV3 cells; assay type: functional
OVCAR-8 = assay: Cytotoxicity against human OVCAR8 cells; assay type: functional
OVCAR-4 = assay: Cytotoxicity against human OVCAR4 cells; assay type: functional
OVCAR-5 = assay: Cytotoxicity against human OVCAR5 cells; assay type: functional
SK-MEL-5 = assay: Cytotoxicity against human SK-MEL-5 cells; assay type: functional
SK-MEL-28 = assay: Cytotoxicity against human SK-MEL-28 cells; assay type: functional
SK-MEL-2 = assay: Cytotoxicity against human SK-MEL-2 cells; assay type: functional
MDA-MB-435 = assay: Cytotoxicity against human MDA-MB-435 cells; assay type: functional
M14 = assay: Cytotoxicity against human M14 cells; assay type: functional
U-251 = assay: Cytotoxicity against human U251 cells; assay type: functional
SNB-75 = assay: Cytotoxicity against human SNB75 cells; assay type: functional
SNB-19 = assay: Cytotoxicity against human SNB19 cells; assay type: functional
SF-295 = assay: Cytotoxicity against human SF295 cells; assay type: functional
HCT-15 = assay: Cytotoxicity against human HCT15 cells; assay type: functional
HCC 2998 = assay: Cytotoxicity against human HCC2998 cells; assay type: functional
NCI-H460 = assay: Cytotoxicity against human NCI-H460 cells; assay type: functional
NCI-H322M = assay: Cytotoxicity against human NCI-H322M cells; assay type: functional
A549 = assay: Cytotoxicity against human A549 cells; assay type: functional
EKVX = assay: Cytotoxicity against human EKVX cells; assay type: functional
HOP-62 = assay: Cytotoxicity against human HOP62 cells; assay type: functional
MOLT-4 = assay: Cytotoxicity against human MOLT4 cells; assay type: functional

In the case of CC1=C(SCCC(=O)OC(C[Se]C2=C(C)C(=O)c3ccccc3C2=O)C(=O)NCCCCCC(=O)OCc2ccccc2)C(=O)c2ccccc2C1=O (centres undefined), the zone of inhibition at 20 µg/disc (Saccharomyces cerevisiae [1]) is reported as 11 mm, the zone of inhibition at 20 µg/disc (Saccharomyces cerevisiae [2]) is reported as 10 mm and the zone of inhibition at 20 µg/disc (Saccharomyces cerevisiae [3]) is reported as 12 mm. The zone of inhibition at 20 µg/disc (Saccharomyces cerevisiae [4]) was 16 mm, the zone of inhibition at 20 µg/disc (Saccharomyces cerevisiae [5]) was 16 mm and the zone of inhibition at 20 µg/disc (Saccharomyces cerevisiae [6]) was 0 mm. For the same compound, the IC50 (HUVEC) was 7 µM, the IC50 (A498 [7]) was 5 µM and the IC50 (MCF7) was 10 µM. The GI50 (MDA-MB-468) was 3.02 µM, the LC50 (MDA-MB-468) was 37.2 µM and the TGI (MDA-MB-468; read-out: pTGI (converted)) was 8.51 µM. The GI50 (T47D) was 17.8 µM, the LC50 (T47D) was > 100 µM and the TGI (T47D; read-out: pTGI (converted)) was 51.3 µM. The GI50 (BT-549) was 3.8 µM, the LC50 (BT-549) was 36.3 µM and the TGI (BT-549; read-out: pTGI (converted)) was 12.9 µM. The GI50 (MDA-MB-231) was 6.76 µM, the LC50 (MDA-MB-231) was 55 µM and the TGI (MDA-MB-231; read-out: pTGI (converted)) was 21.9 µM. For the same compound, the GI50 (Hs-578T) was 7.59 µM, the LC50 (Hs-578T) was > 100 µM and the TGI (Hs-578T; read-out: pTGI (converted)) was > 100 µM. The GI50 (UO-31) was 2.51 µM, the LC50 (UO-31) was 50.1 µM and the TGI (UO-31; read-out: pTGI (converted)) was 15.1 µM. The GI50 (SN12C) was 4.68 µM, the LC50 (SN12C) was 57.5 µM and the TGI (SN12C; read-out: pTGI (converted)) was 16.6 µM. The GI50 (A498 [8]) was 12 µM, the LC50 (50% lethal concentration) (A498 [8]) was > 100 µM and the TGI (A498 [8]; read-out: pTGI (converted)) was > 100 µM. For the same compound, the GI50 ([9]; 786-0) was 4.68 µM, the LC50 ([9]; 786-0) was 38 µM and the TGI ([9]; 786-0, read-out: pTGI (converted)) was 14.1 µM. It also gave a GI50 (SK-OV-3) of 7.08 µM, an LC50 (SK-OV-3) of 44.7 µM and a TGI (SK-OV-3; read-out: pTGI (converted)) of 19.5 µM. It also gave a GI50 (OVCAR-8) of 4.17 µM, an LC50 (OVCAR-8) of 50.1 µM and a TGI (OVCAR-8; read-out: pTGI (converted)) of 15.1 µM. It also gave a GI50 (OVCAR-4) of 12.3 µM, an LC50 (OVCAR-4) of 51.3 µM and a TGI (OVCAR-4; read-out: pTGI (converted)) of 25.1 µM. The GI50 (OVCAR-5) was 5.01 µM, the LC50 (OVCAR-5) was 61.7 µM and the TGI (OVCAR-5; read-out: pTGI (converted)) was 18.6 µM. For the same compound, the GI50 (SK-MEL-5) was 3.8 µM, the LC50 (SK-MEL-5) was 39.8 µM and the TGI (SK-MEL-5; read-out: pTGI (converted)) was 14.8 µM. The GI50 (SK-MEL-28) was 11.7 µM, the LC50 (SK-MEL-28) was 51.3 µM and the TGI (SK-MEL-28; read-out: pTGI (converted)) was 24.5 µM. It also gave a GI50 (SK-MEL-2) of 5.5 µM, an LC50 (SK-MEL-2) of 52.5 µM and a TGI (SK-MEL-2; read-out: pTGI (converted)) of 19.1 µM. The GI50 (MDA-MB-435) was 2.14 µM, the LC50 (MDA-MB-435) was 49 µM and the TGI (MDA-MB-435; read-out: pTGI (converted)) was 12.9 µM. The GI50 (M14) was 2 µM, the LC50 (M14) was 8.91 µM and the TGI (M14; read-out: pTGI (converted)) was 4.27 µM. For the same compound, the GI50 (U-251) was 4.07 µM, the LC50 (U-251) was 46.8 µM and the TGI (U-251; read-out: pTGI (converted)) was 13.5 µM. The GI50 (SNB-75) was 11.5 µM, the LC50 (SNB-75) was 49 µM and the TGI (SNB-75; read-out: pTGI (converted)) was 24 µM. For the same compound, the GI50 (SNB-19) was 3.8 µM, the LC50 (SNB-19) was 40.7 µM and the TGI (SNB-19; read-out: pTGI (converted)) was 14.1 µM. It also gave a GI50 (SF-295) of 2.51 µM, an LC50 (SF-295) of 97.7 µM and a TGI (SF-295; read-out: pTGI (converted)) of 8.71 µM. It also gave a GI50 (HCT-15) of 6.61 µM, an LC50 (HCT-15) of 58.9 µM and a TGI (HCT-15; read-out: pTGI (converted)) of 21.4 µM. For the same compound, the GI50 (HCC 2998) was 6.46 µM, the LC50 (HCC 2998) was 46.8 µM and the TGI (HCC 2998; read-out: pTGI (converted)) was 18.6 µM. The GI50 (NCI-H460) was 1.91 µM, the LC50 (NCI-H460) was 14.1 µM and the TGI (NCI-H460; read-out: pTGI (converted)) was 4.57 µM. It also gave a GI50 (NCI-H322M) of 3.8 µM, an LC50 (NCI-H322M) of 66.1 µM and a TGI (NCI-H322M; read-out: pTGI (converted)) of 17.4 µM. For the same compound, the GI50 (A549) was 3.98 µM, the LC50 (A549) was > 100 µM and the TGI (A549; read-out: pTGI (converted)) was 11.5 µM. For the same compound, the GI50 (EKVX) was 3.63 µM, the LC50 (EKVX) was 58.9 µM and the TGI (EKVX; read-out: pTGI (converted)) was 17.8 µM. For the same compound, the GI50 (HOP-62) was 3.8 µM, the LC50 (HOP-62) was 39.8 µM and the TGI (HOP-62; read-out: pTGI (converted)) was 14.5 µM. For the same compound, the GI50 (MOLT-4) was 4.07 µM, the LC50 (MOLT-4) was > 100 µM and the TGI (MOLT-4; read-out: pTGI (converted)) was > 100 µM.
